Consider one molecule from ChEMBL document CHEMBL5678801, “A benzothiophene inhibitor of mitogen-activated protein kinase-activated protein kinase 2 inhibits tumor necrosis factor alpha production and has oral anti-inflammatory efficacy in acute and chronic models of inflammation” (J Pharmacol Exp Ther, 2010).

The nature of series [1]: AUC in chronic SCW-induced arthritis Lewis rat model plasma at ED80 concentration. Format: ADME, cell-free. Summed up:
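Female Lewis rats (125-140 g) received a single i.p. streptococcal cell wall injection. Animals showing the acute phase were pooled, 4-8 per group over three experiments. Dosing was oral gavage b.i.d., days 10-21, in methylcellulose-Tween-20 vehicle. Hind paw volume was read by displacement plethysmometer on day 21, as % inhibition of swelling. Plasma was sampled up to 11 h after the last dose, 3 rats per dose. ED values came from fitted curves.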

Series [2] concerns the target MAP kinase-activated protein kinase 2 (Homo sapiens, UniProt P49137). Put plainly: Binding affinity to recombinant N-terminal truncated MK2 (45 to 371 residues) (unknown origin) expressed in Escherichia coli assessed as inhibition constant measured after 15 mins by surface plasmon resonance spectroscopy analysis. In general terms: Surface plasmon resonance follows binding to a sensor surface in real time, without labels.

The nature of series [3]: Inhibition of recombinant RSK1/2/3/4 (unknown origin) using KKKALSRQLSVAA as substrate incubated for 1 hr followed by substrate addition in presence of ATP. The arrangement: species or system Homo sapiens. Summed up:
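MAPKAP family kinases were activated by p38α (1:50 molar, 250 μM ATP, 1 h, 30°C). Assays ran in 20 mM HEPES pH 7.5, 10 mM MgCl2, 1 mM DTT, 0.01% BSA, 0.0005% Tween-20, at MgATP fixed at each enzyme's Km(app). The 33P-labelled product peptide was separated by ion exchange. Duplicate experiments. MSK1 (367-802) and MSK2 (351-772) were N-terminal 6xHis constructs from Sf9 cells.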

The nature of series [4]: Inhibition of IL-1 beta production in LPS induced human Whole blood cell preincubated with compound for 1 hr followed by LPS induction and measured after 16 hrs. The class given is functional, cell-based. In short, it runs like this: (§1)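 Human whole blood was stimulated ex vivo with LPS 100 ng/ml. Plasma cytokines were read by MSD 4-plex: TNFα at 4 h; IL-1β, IL-6 and IL-8 at 16 h. Data are means ±S.E.M. of two independent experiments in duplicate, three donors. IC50 by 4-parameter nonlinear regression.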

A short description of series [5]: Antiinflammatory activity in human PBMC cells assessed as inhibition of LPS induced IL-1 beta production preincubated for 1 hr followed by LPS stimulation and measured after 16 hrs by MSD analysis. Format: functional, cell-based. Summed up:
(§2)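 Human PBMCs were pretreated with compound for 1 h (<1% DMSO final), then stimulated with LPS 100 ng/ml at 37°C. Cytokines in culture media were read by MSD 4-plex: TNFα at 4 h; IL-1β, IL-6 and IL-8 at 16 h. Data are means ±S.E.M. of two independent experiments in duplicate, three donors. IC50 by 4-parameter nonlinear regression.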

Series [6] can be described thus: Antiinflammatory activity in human PBMC cells assessed as inhibition of LPS induced IL-8 production preincubated for 1 hr followed by LPS stimulation and measured after 16 hrs by MSD analysis. Format: functional, cell-based. In short, it runs like this:
as §2

Series [7] in a line: Antiinflammatory activity in human Whole blood cell assessed as inhibition of LPS induced IL-8 production preincubated for 1 hr followed by LPS stimulation and measured after 16 hrs by MSD analysis. Format: functional, cell-based. Summed up: as §1
Series [8] in a line: Oral bioavailability in Sprague-Dawley rat at 3 mg/kg measured upto 24 hrs by […] analysis. The class given is ADME, organism-based. The note with it: in vivo. In short, it runs like this: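 Male Sprague-Dawley rats (275-300 g), carotid-catheterized and acclimated overnight. Dosing was i.v. at 1 mpk (n=2) in 70% saline/20% PEG-400/10% ethanol, or oral at 3 mpk (n=3) as a suspension in 0.5% HPMC/Tween. Plasma drug was measured by LC-MS/MS. Cmax and Tmax were read from individual profiles. t½ came from the terminal log-linear slope and AUC by the linear trapezoidal rule. CL = dose/AUC0-∞, Vdss = CL×MRT, F = dose-normalized AUC po/iv.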

A short description of series [9]: Plasma concentration in po dosed LPS-induced Lewis rat model at ED80 concentration measured after 5.5 hrs of initial dose by LC-MS/MS analysis. Format: ADME, organism-based. Summed up: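 Male Lewis rats (225-250 g, 5 per group) were fasted 18 h, then dosed orally at 0.2-60 mg/kg as a suspension in 0.5% methylcellulose/0.025% Tween 20. LPS 1 mg/kg was given i.v. 4 h later. Blood was taken by cardiac puncture 90 min after LPS. Serum TNFα was read by ELISA and drug by LC-MS/MS, three independent experiments. 4-parameter fit. Unbound values were corrected with measured rat plasma protein binding.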

MAP kinase-activated protein kinase 2, sequence (P49137 whole entry, the tested form may be a part): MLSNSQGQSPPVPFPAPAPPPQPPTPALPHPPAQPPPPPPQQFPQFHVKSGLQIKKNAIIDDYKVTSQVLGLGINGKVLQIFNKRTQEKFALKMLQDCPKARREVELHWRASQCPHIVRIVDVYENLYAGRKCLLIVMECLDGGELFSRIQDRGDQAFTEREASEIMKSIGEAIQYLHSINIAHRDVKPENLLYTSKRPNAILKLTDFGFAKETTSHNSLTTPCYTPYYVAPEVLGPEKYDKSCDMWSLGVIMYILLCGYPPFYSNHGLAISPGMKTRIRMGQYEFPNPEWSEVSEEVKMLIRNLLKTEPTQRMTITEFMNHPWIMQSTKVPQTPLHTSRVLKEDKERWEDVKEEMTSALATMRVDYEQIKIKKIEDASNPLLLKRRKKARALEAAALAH

Usually AUC stands for the area under the concentration-time curve, a measure of exposure. The low end stands for low exposure, the high end for high exposure. Usually Ki stands for the equilibrium dissociation constant of an inhibitor or competing ligand from its target. The term IC50 denotes the concentration needed to halve the response being measured. What is called bioavailability is dose-corrected exposure relative to a reference, in per cent. The low end stands for little systemic uptake, the high end for much systemic uptake. As for `Cc1ccc(-c2ccc3c(ccc4sc5c(c43)NC[C@@H](C)NC5=O)n2)cn1`, the AUC in series [1] is 117 µM·h. The Ki in series [2] amounted to 0.003 µM. Besides, the IC50 in series [3] is > 1 µM; in series [4], > 25 µM; in series [5], 2.71 µM; in [6], 2.59 µM; in series [7], > 20 µM. The bioavailability in [8] was found to be 46%. This molecule displayed a concentration at 5.5 h in series [9] of 4.2 µM.
